Results: publication PMC12144996 (Acta Pharmaceutica Sinica. B, 2025)
pEC50: −log10 of the molar value. Where two headings read alike, the source gives them in different places.

What was measured:
[1] = tested on: HCoV-OC43; experiment: Anti-human coronavirus activity, viral RNA by qRT-PCR, HCoV-OC43 in HCT-8 cells; assay type: cell-based; settings: Betacoronavirus 1, OC43, HCT-8, read-out: EC50 for HCoV-OC43
[2] = tested on: HCoV-229E; experiment: microbe, parasite or virus in culture; assay type: cell-based; settings: Human coronavirus 229E, Huh-7, read-out: EC50 for HCoV-229E
[3] = tested on: HCoV-NL63; assay type: cell-based; settings: Human coronavirus NL63, LLC-MK2, read-out: EC50 for HCoV-NL63
[4] = tested on: MHV; experiment: Anti-animal coronavirus activity, viral load by qRT-PCR, MHV in L2 cells; assay type: cell-based, mouse hepatitis virus; settings: Murine coronavirus, 48 h, read-out: EC50 for MHV
In short: (§1)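 Cells seeded in 48-well plates and grown 24 h to about 90% confluence, then washed three times with serum-free medium. Infected at MOI 0.01 for 1 h at 37 °C, then given medium with test compound dilutions or DMSO. After 48 h at 37 °C, cells and supernatants were harvested for viral load by qRT-PCR. EC50 taken from the dose–response curve; mean ± SEM.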

[5] = tested on: PEDV; experiment: Anti-animal coronavirus activity, viral load by qRT-PCR, PEDV in Vero E6 cells; assay type: cell-based; settings: Porcine epidemic diarrhea virus, Vero C1008, 48 h, read-out: EC50 for PEDV
In short: as §1

[6] = tested on: TGEV; experiment: Anti-animal coronavirus activity, viral load by qRT-PCR, TGEV in ST cells; assay type: cell-based, transmissible gastroenteritis virus; settings: Alphacoronavirus 1, 48 h, read-out: EC50 for TGEV
In short: as §1

[7] = tested on: MHV-A59; assay type: in vivo, mouse hepatitis virus
[8] = tested on: MHV-A59; experiment: Prophylactic ATV006 in MHV-A59-infected BALB/c mice, liver; assay type: in vivo, mouse hepatitis virus
[9] = tested on: MHV-A59; experiment: Prophylactic ATV006 in intranasally MHV-A59-infected BALB/c mice, lung; assay type: in vivo, mouse hepatitis virus; settings: 3 dpi
In short: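 BALB/c mice were inoculated intranasally with 4×10^5 PFU MHV-A59 under mild isoflurane anaesthesia. They received vehicle (n = 6) or test compound at 500, 250, 100 or 50 mg/kg intragastric twice daily as prophylaxis (n = 5). Lungs were taken at 3 dpi for qRT-PCR and for plaque assay on L2 cells (methyl cellulose overlay, crystal violet). Lung sections were zinc formalin-fixed, 4 μm, H&E stained.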

[10] = tested on: MHV-A59; experiment: Therapeutic treatment from 12 hpi in MHV-A59-infected BALB/c mice; assay type: in vivo, mouse hepatitis virus; settings: 5 dpi; for Serum ALT and AST (liver injury markers): 50 mg/kg intragastric twice daily from 12 hpi, vs vehicle; for MHV replication in the lung (qRT-PCR and plaque assay): 500 mg/kg intragastric twice daily from 12 hpi
In short: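 BALB/c mice were infected intranasally with 4×10^5 PFU MHV-A59. At 5 dpi, lung and liver were assayed by qRT-PCR and L2-cell plaque assay. Orbital blood was clotted at room temperature and the serum run in ALT/AST kits.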

[11] = tested on: MHV-A59; experiment: Delayed therapeutic treatment; assay type: in vivo, mouse hepatitis virus; settings: 5 dpi; for Viral replication in the lung (qRT-PCR): start 24-96 hpi
In short: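 BALB/c mice under light isoflurane anaesthesia were infected intranasally with 4×10^5 PFU MHV-A59 in 40 μL DMEM. Test compound was started at delayed times post-infection and given every 12 h. At 5 dpi, lung and liver virus was measured by qRT-PCR and by plaque assay on L2 cells, with methyl cellulose overlay and crystal violet staining. Lungs were scored 0–4 for edema, mononuclear and PMN infiltration and hemorrhage; livers were blindly Ishak-scored. Serum ALT/AST measured by kit.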

[12] = tested on: MHV-A59; experiment: Time-of-addition of ATV006 in MHV-A59-infected cells, viral load; assay type: cell-based, mouse hepatitis virus; settings: ATV006 administered 48 h after the viral infection; MOI = 0.0001
[13] = rats; cited from earlier work
[14] = cynomolgus monkeys; cited from earlier work
[15] = ATV006 500 mg/kg administered at 24 hpi
[16] = […], GS-441524 50 mg/kg oral once daily
[17] = […], remdesivir 20 mg/kg intraperitoneal once daily

SMILES: CC(C)C(=O)OC[C@H]1O[C@@](C#N)(c2ccc3c(N)ncnn23)[C@H](O)[C@@H]1O [ATV006]
- pEC50 [1]: 5.54
- pEC50 [2]: 5.95
- pEC50 [3]: 6.10
- pEC50 [4]: 6.58
- pEC50 [5]: 5.98
- pEC50 [6]: 5.52
- Survival ([7]; […], ATV006 2 mg/kg intragastric once daily): all died by 10 dpi
- Mortality and weight loss ([7]; […], ATV006 5 to 50 mg/kg intragastric once daily): effectively prevented mortality and weight loss
- Reduction of viral titers in the liver ([7]; mouse, in vivo, 2 mg/kg): approximately sixfold
- Live virus in the liver (plaque assay) ([7]; mouse, in vivo, 50 mg/kg): no live virus was found in the liver
- Reduction of viral titers in the liver ([7]; mouse, in vivo, 50 mg/kg): 1,000,000 fold
- Inflammatory cell infiltration in the liver (histopathology) ([8]; ATV006 50 mg/kg intragastric twice daily): significant reduction in inflammatory cell infiltration
- Serum ALT and AST (liver injury markers) ([8]; ATV006 50 mg/kg intragastric twice daily, 3 dpi, vs control): lower in the ATV006-treated group than in the control group
- Viral titers in the liver (plaque assay) ([8]; ATV006-treated group, prophylactic, 3 dpi): below the detection limit
- Expression of inflammatory cytokines in the liver ([8]; ATV006 prophylactic, 3 dpi): significant decrease in the expression of various inflammatory cytokines in the liver
- Inflammatory cell infiltration in lung (histopathology) ([9]; ATV006 500 mg/kg intragastric twice daily): vehicle-treated mice had more inflammatory cell infiltration compared to mice treated with ATV006
- MHV infectious particles in the lung (plaque assay) ([9]; ATV006 50-500 mg/kg intragastric twice daily): dose-dependent decrease in the number of MHV infectious particles
- Inflammatory cytokines and chemokines in the lung (Ifnβ, Cxcl10, Il6, Il1β, Ifnγ) ([9]; ATV006 prophylactic): significantly reduced the production of inflammatory cytokines and chemokines in the lung
- Serum ALT and AST (liver injury markers) [10]: significantly reduced the liver injury markers ALT and AST
- MHV replication in the lung (qRT-PCR and plaque assay) [10]: significantly inhibited MHV replication in the lung
- MHV replication in the liver (qRT-PCR) ([10]; ATV006 2-50 mg/kg intragastric twice daily from 12 hpi): inhibited MHV replication in a dose-dependent manner
- Virus titers in the liver (plaque assay) ([10]; ATV006 at 2, 10, 25, 50 mg/kg twice daily from 12 hpi): below the detection limit of the plaque assay
- MHV replication in the liver (qRT-PCR) ([11]; ATV006 2 mg/kg, delayed treatment): ineffective
- Liver pathology (Ishak scoring) ([11]; ATV006 10 mg/kg administered at 24, 48 and 72 hpi): significantly reduced liver piecemeal necrosis, bridging necrosis, circumscribed hepatic necrosis, and portal inflammation
- Serum ALT and AST levels ([11]; ATV006 10 mg/kg, delayed treatment): alleviated liver injury
- Virus titers in the liver (plaque assay) ([11]; ATV006 50 mg/kg administered as late as 96 hpi): reduced virus titers to levels undetectable by plaque assay
- Viral replication in the lung (qRT-PCR) ([11]; ATV006 250 mg/kg every 12 h): significant inhibition of viral replication only when ATV006 treatment (250 mg/kg) began no later than 24 hpi
- Bleeding in the lungs (hemorrhage score) [11, 15]: did not improve significantly
- Lung pathology: edema, monocyte and neutrophil infiltration [11, 15]: reduced pulmonary edema and monocyte and neutrophil infiltration
- Viral replication in the lung (qRT-PCR) ([11]; ATV006 500 mg/kg every 12 h): effective when started within 48 hpi
- Infectious viral particles in the lungs (plaque assay) ([11]; ATV006 500 mg/kg initiated within 48 hpi): No infectious viral particles were detected
- MHV replication in the liver (qRT-PCR) ([11]; ATV006 10, 25 and 50 mg/kg administered at 24 or 48 hpi): significantly inhibited MHV replication
- Inhibition of MHV-A59 viral load [12]: no inhibitory effect was observed
- Oral bioavailability [13]: high oral bioavailability
- Oral bioavailability [14]: high oral bioavailability

SMILES: N#C[C@@]1(c2ccc3c(N)ncnn23)O[C@H](CO)[C@@H](O)[C@H]1O [GS-441524, reference compound]
- Body weight compared with ATV006 (50 mg/kg) [7, 16]: lower than that of mice treated with ATV006
- Survival [7, 16]: prevented MHV-infected mice from dying
- Serum ALT and AST (liver injury markers) [10]: significantly reduced the liver injury markers ALT and AST
- MHV replication in the lung (qRT-PCR and plaque assay) [10]: only ATV006 significantly inhibited MHV replication in the lung
- Virus titers in the liver (plaque assay) ([10]; GS-441524 at 25, 50 mg/kg twice daily from 12 hpi): below the detection limit of the plaque assay

SMILES: CCC(CC)COC(=O)[C@H](C)N[P@](=O)(OC[C@H]1O[C@@](C#N)(c2ccc3c(N)ncnn23)[C@H](O)[C@@H]1O)Oc1ccccc1 [remdesivir, reference compound]
- Body weight compared with ATV006 (50 mg/kg) [7, 17]: lower than that of mice treated with ATV006
- Survival [7, 17]: prevented MHV-infected mice from dying
